Most compounds without a hit are left out; they make up all but 1.9% or so of the library.
DNA FID counter: fluorescent intercalator displacement, NS3 helicase counter-screen. DNA fluorescent intercalator displacement, fluorescence. inhibition, % at 7.9 µM. 0.17% of 290,000 active; in the data active means inhibition above about 37%;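 further: 0% = vehicle and 100% = reference compound; higher means more ethidium bromide displaced from hairpin DNA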
PP1 counter: blocks human PP1-alpha phosphatase, a PP5 counter-screen. inhibition, % at 6.7 µM. 0.9% of 320,000 active. purified PP1alpha, OMFP fluorescence;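 active means inhibition above the mean inhibition of all tested compounds plus 3 SD, computed separately for each screening campaign, cut at about 15% in these data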
NS3 helicase inh: blocks Hepatitis C virus NS3 helicase unwinding; NS3 helicase DNA unwinding, Cy5 molecular beacon fluorescence; 0.56% of 290,000 active; inhibition, % at 10.9 µM;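 active means inhibition above the mean of all tested compounds plus 3 SD, set per campaign, cut at about 35% in these data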;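 further: 0% = DMSO wells and 100% = thioflavine S control wells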
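System: Hepatitis C virus NS3 helicase domain fragment enzyme | Reagent: Annealed dual-labelled DNA beacon duplex, ATP-started | Compound dosing: 10.9 µM single point, 0.8% DMSO | Incubation: 1 h reaction at 25 °C, ATP-initiated | Technique: Cy5 fluorescence | Evaluation: Percent inhibition from t60/t0 fluorescence ratio | Benchmarks: Low DMSO, high thioflavine S at 110 µM | Replication: Singlicate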
HIF activator: HIF pathway transcriptional activation. U2OS HRE-luciferase reporter, luminescence; normalized: DMSO 0%, desferrioxamine 100%. activation, % at 7.5 µM (by protocol). 0.32% of 300,000 active. AID 1910;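 active means mean activation of at least 10% of the iron chelator positive control signal, with at least half of replicates also reaching 10%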
PP5 inh: inhibitors of human protein phosphatase 5 (PP5); P53041; purified PP5c, OMFP substrate fluorescence; inhibition, % at 6.7 µM; 0.18% of 320,000 active; AID 1987;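 active means inhibition above the campaign's mean inhibition across all tested compounds plus 3 SD, cut at about 9.5% in these data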;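 further: 0% = DMSO only and 100% = 100 µM cantharidin control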
Target sequence (P53041 whole entry, looked up): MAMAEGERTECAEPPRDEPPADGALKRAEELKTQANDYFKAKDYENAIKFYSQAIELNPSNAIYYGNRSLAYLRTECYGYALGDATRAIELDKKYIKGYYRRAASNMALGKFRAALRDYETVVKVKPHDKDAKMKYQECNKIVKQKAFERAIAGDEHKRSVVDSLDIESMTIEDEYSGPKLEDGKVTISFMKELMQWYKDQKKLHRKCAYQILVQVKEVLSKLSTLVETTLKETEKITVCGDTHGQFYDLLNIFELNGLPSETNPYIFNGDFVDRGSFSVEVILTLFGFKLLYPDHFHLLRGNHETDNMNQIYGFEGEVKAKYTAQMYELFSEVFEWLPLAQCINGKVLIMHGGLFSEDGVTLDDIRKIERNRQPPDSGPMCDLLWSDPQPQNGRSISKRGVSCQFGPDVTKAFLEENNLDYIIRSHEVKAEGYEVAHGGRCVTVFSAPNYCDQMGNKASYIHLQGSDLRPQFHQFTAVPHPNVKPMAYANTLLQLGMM
The depositor's hits bear a star; ? = inconclusive; · = not tested or not shown.

SMILES | DNA FID counter | PP1 counter | NS3 helicase inh | HIF activator | PP5 inh
Cc1ccccc1CN1C(=O)CSc2ccc(C(=O)N3CCOCC3)cc21 | -21 | -6 | 1 | 23* | 2
Cc1cc(Br)cc(/C=N/NC(=O)c2ccc3c(c2)OCO3)c1O | -3 | 1 | 10 | 13* | 4
NC(=S)N/N=C/c1ccccc1 | -1 | 3 | 5 | 0 | 2
O=C(NCc1ccc2c(c1)OCO2)C(=O)NCC1OCCCN1S(=O)(=O)c1ccc(F)cc1 (stereo not given) | -23 | -2 | 6 | 0 | 2
O=C1CSCN1c1ccc(Cl)cc1 | -1 | 2 | -5 | 184* | -1
O=C(c1ccccc1)n1c(=O)c(F)cn(COCCBr)c1=O | 1 | 5 | 3 | -5 | 2
Cc1cc2cc(CNC(=O)Nc3cccc(Cl)c3)ccc2n1C | -4 | 16* | -15 | 0 | 3
COc1ccc(C(=O)CCC(=O)N2CCN(c3ccc([N+](=O)[O-])cc3)CC2)cc1 | -16 | 16* | -1 | -1 | 0
CC(=O)NC(c1ccccc1)c1cc([N+](=O)[O-])c2cccnc2c1O (stereo not given) | -15 | 6 | 6 | 2 | 3
COc1ccccc1NC(=O)CN1CCC(C(=O)c2ccc(F)cc2)CC1 | -16 | 2 | -14 | 0 | 3
CCOc1ccccc1N1CCN(C(=O)C2CSC3(C)CCC(=O)N23)CC1 (stereo not given) | · | -3 | · | · | 3
CCCCNc1ccc(C(CC(N)=O)NC(=O)Cc2cccc3ccccc23)cc1[N+](=O)[O-] (stereo not given) | · | 1 | · | -1 | -3
CCc1ccccc1NC(=S)N(Cc1ccc(C(=O)O)cc1)Cc1ccc(OC)c(OC)c1 | -17 | -1 | 6 | 1 | -3
CCCCCNC(=O)c1cn(CC)c2cc(N3CCN(C)CC3)c(F)cc2c1=O | 15 | 3 | -32 | -14 | -1
CCCCC(CC)C(=O)Nc1cc(C(=O)NCc2ccc(C)cc2)ccc1N1CCC2(CC1)CC(c1cccc(Br)c1)=NO2 (stereo not given) | · | 2 | · | · | 3
C#CCOCCOCCOCCNc1nc(N2CCN(C(=O)C(Cc3ccc(O)cc3)n3cc(C(N)CC(C)C)nn3)CC2)nc(N2CCN(C(=O)C(Cc3cc4ccccc4[nH]3)n3cc(C(N)Cc4ccc(O)cc4)nn3)CC2)n1 (stereo not given) | 40* | 17* | -63 | 0 | 2
COc1cc(C2Nc3cccc4cccc(c34)N2)ccc1OC(C)=O | 2 | 3 | 0 | -1 | 3
CCCCN(CC)CCNC(=S)Nc1ccc2nc(N3CCN(C)CC3)cc(C)c2c1 | 43* | 7 | -23 | -13 | 3
COC(=O)c1ccc(NC(=O)CS(=O)(=O)c2ccccc2)cc1 | -5 | -3 | 16 | 0 | -1
Cc1cc(SCC(=O)N/N=C/c2ccc(O)cc2O)c(C)cc1Br | 0 | 5 | -6 | 39* | 7
CCOc1ccccc1N(C(=O)Cn1nnnc1-c1ccc(C)o1)C(CC)C(=O)NC(C)(C)C (stereo not given) | -25 | -2 | 3 | -1 | 0
COc1ccc(C(=O)N2CCCCCC2)cc1S(=O)(=O)N1CCOCC1 | -11 | -3 | 3 | ? | -2
Cc1cc([N+](=O)[O-])cc(C)c1OCC(=O)N/N=C/c1ccc(OC(=O)c2ccccc2Br)cc1 | -22 | 16* | -14 | 0 | 1
CCOc1ccsc1C(=O)OC | -9 | -3 | -2 | 0 | 0
CCOC(=O)/C(C#N)=C/C=C1\C=Cc2ccccc2N1CC | -12 | 3 | -2 | 18* | 6
SMILES | DNA FID counter | PP1 counter | NS3 helicase inh | HIF activator | PP5 inh
CC(Sc1nnc(COc2ccc([N+](=O)[O-])cc2)n1C)C(=O)O (stereo not given) | 0 | -3 | -15 | 93* | -2
Oc1c(N=Nc2ccccn2)ccc2ccccc12 | 5 | 11 | -4 | 34* | 2
Cc1cc(SCC(=O)N/N=C/c2ccccc2C(=O)O)c(C)cc1Br | -29 | -2 | -5 | 21* | 0
Cc1cc(C2=NNC(=NCCc3ccccc3)SC2)c(C)n1-c1c(C)n(C)n(-c2ccccc2)c1=O | -18 | 19* | 0 | -1 | 0
CN(CC(=O)Nc1ccc(S(=O)(=O)N2CCCC2)cc1)CC(=O)Nc1cccc(F)c1 | -2 | 1 | 6 | 53* | 1
CCOC(=O)c1cc(-c2ccc(N3CCOCC3)cc2)nn1-c1ccc(F)cc1F | -33 | 17* | 2 | 0 | 3
CCOc1cc(CN2CCN(c3ncccn3)CC2)ccc1OC | -2 | 1 | -13 | 0 | 0
CCC(c1nnc(SC(C)C(=O)NC2CC2)n1-c1ccc(OC)cc1)N(C)C (stereo not given) | · | 1 | · | · | 0
O=C(CNC(=O)c1cn2ccccc2n1)Nc1ccc(F)c(F)c1 | · | -3 | · | 1 | 1
CC(=O)Nc1cccc(NC(=O)c2cc(-c3cccnc3)nc3ccc(Br)cc23)c1 | -15 | 1 | -15 | 0 | 2
O=C(Nc1nnc(C2=COCCO2)o1)c1ccc(S(=O)(=O)N2CCCC2)cc1 | -19 | -1 | 1 | 0 | 4
CCCCn1c(N)c(N(CCC(C)C)C(=O)c2[nH]c(C)c(C(=O)OCC)c2C)c(=O)[nH]c1=O | · | 0 | · | 0 | 4
Cc1cc(=O)[nH]c(N=N/C(=N/Nc2ccc(O)cc2)c2ccccc2)n1 | 0 | 1 | -7 | 12* | 5
NC(=O)[C@@H]1CCCNc2c(I)cc([N+](=O)[O-])cc2C(=O)N[C@@H](CCCN=C(N)N)C(=O)N[C@@H](CCCN=C(N)N)C(=O)N1 | 47* | 6 | -70 | · | 0
CCOC(=O)c1ccc(N2C(=O)c3n[nH]c(C)c3C2c2cccnc2)cc1 (stereo not given) | -8 | -4 | 9 | 0 | -2
COc1cc(NC(=O)C(C)Oc2ccccc2)c(OC)cc1NC(=O)c1ccccc1 (stereo not given) | -37 | 2 | -13 | -13 | 1
CCC(=O)N1CC2(CC(c3cccc(NC(=O)CC(c4ccccc4)c4ccccc4)c3)=NO2)C[C@H]1C(N)=O (stereo not given in full) | · | -1 | · | 0 | 2
COC/C=C/C1=CC2=CC(=O)C(C)(OC(=O)c3cnc4ccccc4n3)C(=O)C2=CN1c1ccc(OC)cc1 (stereo not given) | · | 18* | · | 0 | 0
COc1ccc2cc(C3=CCCCC3)ncc2c1 | · | -5 | · | · | -2
Cc1ccc(S(=O)(=O)N2CCOCC2)cc1N/N=C(\C#N)c1nc2ccccc2[nH]1 | -11 | 3 | 5 | 0 | -3
C=CCn1c(N2CCOCC2)nc2c1c(=O)[nH]c(=O)n2C | -3 | 2 | 0 | 0 | -2
CNC(=O)C(=O)Nc1cc2c3c(c1)CCN3C(=O)CC2 | -4 | -1 | 1 | 0 | 1
O=C(N/N=C(\Cc1ncc[nH]1)c1ccccc1)c1ccccc1 | -12 | -7 | -12 | 25* | -1
CC[n+]1ccc(/C=C/c2ccc(N(C)C)cc2)c2ccccc21 | 57* | · | 1 | · | ·

Screens (PubChem)
